Experimental findings from ChEMBL document CHEMBL2177035, “Design and synthesis of dual modulators of soluble epoxide hydrolase and peroxisome proliferator-activated receptors” (J Med Chem, 2012) are described below.

Usually pIC50 stands for the IC50 on a negative log10 scale, so that one unit is a factor of ten.

pIC50: −log10 of the molar value. Active and inactive are the calls of the source. The calls are words filed in the database; no cut-off is given here.

Test [1] deals with T1, Bifunctional epoxide hydrolase 2 (Homo sapiens, UniProt P34913).
T1 sequence (P34913 whole entry): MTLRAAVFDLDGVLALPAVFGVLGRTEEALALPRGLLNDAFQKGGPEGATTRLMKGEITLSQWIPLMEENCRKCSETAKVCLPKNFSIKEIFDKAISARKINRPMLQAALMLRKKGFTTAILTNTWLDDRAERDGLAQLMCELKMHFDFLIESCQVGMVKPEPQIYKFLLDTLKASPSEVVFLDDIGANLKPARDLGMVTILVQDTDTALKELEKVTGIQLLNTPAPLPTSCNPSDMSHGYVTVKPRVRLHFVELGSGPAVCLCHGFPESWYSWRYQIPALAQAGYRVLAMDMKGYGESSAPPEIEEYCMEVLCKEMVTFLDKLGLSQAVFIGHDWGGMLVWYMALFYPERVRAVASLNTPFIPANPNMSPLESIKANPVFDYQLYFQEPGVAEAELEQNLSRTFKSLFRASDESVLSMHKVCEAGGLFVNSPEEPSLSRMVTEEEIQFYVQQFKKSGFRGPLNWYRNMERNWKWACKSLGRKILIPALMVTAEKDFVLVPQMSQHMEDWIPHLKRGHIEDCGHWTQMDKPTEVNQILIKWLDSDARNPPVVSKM
Nature of the test: Inhibition of recombinant soluble epoxide hydrolase using PHOME as substrate after 10 mins by fluorescence assay.

In test [2] the target is T2, Peroxisome proliferator-activated receptor delta (Homo sapiens) (UniProt Q03181).
T2 sequence (whole entry): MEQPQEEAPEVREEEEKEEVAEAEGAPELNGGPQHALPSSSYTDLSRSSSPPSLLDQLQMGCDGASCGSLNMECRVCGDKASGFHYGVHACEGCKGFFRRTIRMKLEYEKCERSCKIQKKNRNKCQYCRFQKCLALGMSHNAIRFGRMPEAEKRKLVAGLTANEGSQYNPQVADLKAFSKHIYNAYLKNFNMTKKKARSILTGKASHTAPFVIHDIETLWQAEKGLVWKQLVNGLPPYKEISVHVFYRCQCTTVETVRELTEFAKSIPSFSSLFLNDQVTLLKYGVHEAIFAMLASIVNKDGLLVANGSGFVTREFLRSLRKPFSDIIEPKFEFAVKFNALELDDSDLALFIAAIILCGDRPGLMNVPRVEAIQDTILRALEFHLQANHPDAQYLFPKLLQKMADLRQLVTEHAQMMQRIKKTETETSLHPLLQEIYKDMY
Nature of the test: Transactivation of GAL4-fused human PPARdelta ligand binding domain transfected in african green monkey COS7 cells at 10 uM by luciferase reporter gene assay relative to L-165041. Type of test: cell-based. As to conditions: COS-7. In a few lines:
(§1)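 COS7 cells in DMEM/10% FCS at 37 °C, 5% CO2, plated 30000/well the day before. Lipofectamine LTX co-transfection of pFR-Luc, pRL-SV40 and Gal4–hPPAR-LBD (pFA-CMV) of the given subtype. After 5 h, switched to phenol red-free DMEM/10% FCS with 0.1% DMSO and compound; overnight incubation. Dual-Glo firefly/renilla luminescence, normalized to DMSO. Maximum effect compared with 1 μM reference agonist (GW7647 for α, L165,041 for δ). Triplicate wells, ≥3 independent runs.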
In general terms: Reporter assays use an easily measured gene product as a stand-in for the process of interest.

The target in test [3] is T3, Peroxisome proliferator-activated receptor alpha (Homo sapiens) (UniProt Q07869).
T3 sequence (whole entry): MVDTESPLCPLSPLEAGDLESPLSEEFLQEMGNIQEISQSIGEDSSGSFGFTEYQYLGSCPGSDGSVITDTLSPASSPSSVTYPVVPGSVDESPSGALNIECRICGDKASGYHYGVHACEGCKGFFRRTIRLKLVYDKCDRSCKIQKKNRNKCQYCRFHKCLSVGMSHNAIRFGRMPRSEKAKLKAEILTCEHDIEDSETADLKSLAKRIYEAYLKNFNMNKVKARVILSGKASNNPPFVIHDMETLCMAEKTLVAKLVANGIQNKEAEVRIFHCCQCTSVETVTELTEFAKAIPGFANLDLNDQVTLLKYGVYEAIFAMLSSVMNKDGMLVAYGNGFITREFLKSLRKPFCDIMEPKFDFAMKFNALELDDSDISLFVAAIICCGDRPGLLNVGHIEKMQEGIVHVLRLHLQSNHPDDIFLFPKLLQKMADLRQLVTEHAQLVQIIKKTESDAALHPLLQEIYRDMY
Nature of the test: Transactivation of GAL4-fused human PPARalpha ligand binding domain transfected in african green monkey COS7 cells at 10 uM by luciferase reporter gene assay relative to GW7647. Type of test: cell-based. As to conditions: COS-7. In a few lines: as §1

The target in test [4] is T3, Peroxisome proliferator-activated receptor alpha (Homo sapiens). The test is described as follows: Transactivation of GAL4-fused human PPARalpha ligand binding domain transfected in african green monkey COS7 cells by luciferase reporter gene assay. Type of test: cell-based. As to conditions: COS-7. In a few lines:
(§2)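 Gal4–hPPAR-LBD (α or δ) transient co-transfection with pFR-Luc and pRL-SV40 into COS7 cells seeded 30000/well. Compounds given in phenol red-free DMEM/10% FCS with 0.1% DMSO from 5 h post-transfection, overnight. Firefly over renilla luminescence, divided by DMSO control. EC50 and SD from means of ≥3 determinations by four-parameter logistic fit; triplicate wells, ≥3 independent experiments.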

Test [5] deals with T2, Peroxisome proliferator-activated receptor delta (Homo sapiens). Nature of the test: Transactivation of GAL4-fused human PPARdelta ligand binding domain transfected in african green monkey COS7 cells by luciferase reporter gene assay. Type of test: cell-based. As to conditions: COS-7. An outline of the steps: as §2

With `CCOC(=O)c1cccn1Cc1cccc(CNC(=O)NC2CCCCC2)c1`, the pIC50 in test [1] is 7.57. The result in test [2] and in test [3] was inactive.

As for `CCOC(=O)c1cccn1Cc1ccccc1CNC(=O)NC1CCCCC1`, in test [1], the pIC50 is 7.41. For the same compound, the result in test [2] and in test [3] was inactive.

Turning to `CCOC(=O)c1cccn1Cc1ccccc1CNC(=O)NC12C[C@H]3C[C@@H](C1)C[C@@H](C2)C3`, the pIC50 in test [1] is 7.37. The outcome in test [2] and in test [3] was inactive.

Take `CCOC(=O)c1cccn1Cc1ccccc1CNC(=O)Nc1ccc(OC(F)(F)F)cc1`: the pIC50 in test [1] is 5.70. The outcome in test [2] and in test [3] was inactive.

On to `O=C(NCc1ccc(Cn2cccc2C(=O)O)cc1)NC12C[C@H]3C[C@@H](C1)C[C@@H](C2)C3`, for which the pIC50 in test [1] was 7.14. For the same compound, the result in test [2] and in test [3] was inactive.

Consider `O=C(NCc1ccc(Cn2cccc2C(=O)O)cc1)Nc1ccc(OC(F)(F)F)cc1`, for which the pIC50 in test [1] was 6.59. The outcome in test [2] and in test [5] was inactive. In test [4], this compound had a %max of 90%. Moreover, the Activity in test [3] came out at 67%.

With `CCOC(=O)c1cccn1Cc1cccc(CNC(=O)NC23C[C@H]4C[C@@H](C2)C[C@@H](C3)C4)c1`, in test [1], the pIC50 is 7.34. In addition, the result in test [2] and in test [3] was inactive.

For `CCOC(=O)c1cccn1Cc1ccc(CNC(=O)Nc2ccc(OC(F)(F)F)cc2)cc1`, the pIC50 in test [1] is 6.21. Moreover, the result in test [2] and in test [3] was inactive.

On to `O=C(NCc1cccc(Cn2cccc2C(=O)O)c1)NC1CCCCC1`, for which, in test [1], the negative-log IC50 (pIC50) was 5.72. Further, the outcome in test [2] and in test [3] was inactive.

Take `CCOC(=O)c1cccn1Cc1cccc(CNC(=O)Nc2ccc(OC(F)(F)F)cc2)c1`: the outcome in test [2] and in test [3] was inactive.

For `CCOC(=O)c1cccn1Cc1ccc(CNC(=O)NC2CCCCC2)cc1`, the pIC50 in test [1] is 7.64. Moreover, the outcome in test [2] and in test [3] was inactive.

On to `O=C(NCc1cccc(Cn2cccc2C(=O)O)c1)NC12C[C@H]3C[C@@H](C1)C[C@@H](C2)C3`, for which the pIC50 in test [1] was 6.52. Besides, the outcome in test [2] and in test [3] was inactive.

`CCOC(=O)c1cccn1Cc1ccc(CNC(=O)NC23C[C@H]4C[C@@H](C2)C[C@@H](C3)C4)cc1`: the pIC50 in test [1] was 7.06. In addition, the result in test [2] and in test [3] was inactive.

As for `O=C(NCc1ccc(Cn2cccc2C(=O)O)cc1)NC1CCCCC1`, the negative logarithm of the IC50 (pIC50) in test [1] was 6.60. The outcome in test [2] and in test [3] was inactive.

Take `O=C(NCc1ccccc1Cn1cccc1C(=O)O)NC12C[C@H]3C[C@@H](C1)C[C@@H](C2)C3`: the outcome in test [2], in test [4], in test [5] and in test [3] was inactive.

For the compound `O=C(NCc1cccc(Cn2cccc2C(=O)O)c1)Nc1ccc(OC(F)(F)F)cc1`, in test [1], the pIC50 is 6.03. In test [4], this compound registered a %max of 97%. Further, the Activity in test [3] was found to be 58%.

Take `O=C(NCc1ccccc1Cn1cccc1C(=O)O)Nc1ccc(OC(F)(F)F)cc1`: the outcome in test [2] and in test [5] was inactive. The same compound displayed a %max in test [4] of 55%. This compound also had an Activity in test [3] of 38%.

As to `O=C(NCc1ccccc1Cn1cccc1C(=O)O)NC1CCCCC1`, the pIC50 in test [1] is 6.13. Moreover, the outcome in test [2] and in test [3] was inactive.
